Screening results from PubChem BioAssay.
A selection: hits, their analogues and other compounds. The true share with any hit is near 1.5%.
APJ antagonist: antagonists of human APJ apelin receptor; P35414; CHO-K1 APJ beta-arrestin complementation, luminescence; inhibition, % at 20 µM; 330,000 compounds, 0.32% hits;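 active = inhibition above about 40% at 20 µM, limit read from the data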;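 also: cells challenged with 10 nM apelin-13 agonist together with compound; plate controls were apelin-13 plus DMSO wells for no effect and DMSO wells lacking apelin-13 for full effect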
APJ ag: agonists of human APJ apelin receptor. P35414. CHO-K1 APJ PathHunter beta-arrestin, luminescence; 0% DMSO wells, 100% apelin. activation, % at 20 µM. 330,000 compounds, 0.11% hits;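 active = activation more than six SD over the plate average, tested at 20 µM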;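 also: 0% = DMSO alone and 100% = apelin-13 at 10 nM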
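Assay system – PathHunter CHO-K1 APJ (AGTRL-1) beta-arrestin reporter cells · Compound – one dose, 20 µM compound, 1% DMSO · Timing – compound 90 min 25 °C, reagent 1 h · Measured by – luminescence from split beta-galactosidase complementation, Galacton Star/Emerald II substrate · Measure – beta-arrestin recruitment to APJ as agonist activity, luminescent signal · Benchmarks – DMSO vs Apelin-13 10 nM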
HTR2A ag: activates the mouse 5-HT2A serotonin receptor; P35363; CHO-K1 mHTR2A beta-arrestin complementation, luminescence; percent of 30 µM serotonin response; activation, % at 7.6 µM; 360,000 compounds, 0.66% hits; AID 624169;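 active = activation above a run cutoff, the mean activation of all tested compounds plus 3 SD, cut at about 14% in these data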;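 also: 0% = plate median of compound wells and 100% = 30 µM serotonin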
Target sequence (P35363 whole entry, looked up): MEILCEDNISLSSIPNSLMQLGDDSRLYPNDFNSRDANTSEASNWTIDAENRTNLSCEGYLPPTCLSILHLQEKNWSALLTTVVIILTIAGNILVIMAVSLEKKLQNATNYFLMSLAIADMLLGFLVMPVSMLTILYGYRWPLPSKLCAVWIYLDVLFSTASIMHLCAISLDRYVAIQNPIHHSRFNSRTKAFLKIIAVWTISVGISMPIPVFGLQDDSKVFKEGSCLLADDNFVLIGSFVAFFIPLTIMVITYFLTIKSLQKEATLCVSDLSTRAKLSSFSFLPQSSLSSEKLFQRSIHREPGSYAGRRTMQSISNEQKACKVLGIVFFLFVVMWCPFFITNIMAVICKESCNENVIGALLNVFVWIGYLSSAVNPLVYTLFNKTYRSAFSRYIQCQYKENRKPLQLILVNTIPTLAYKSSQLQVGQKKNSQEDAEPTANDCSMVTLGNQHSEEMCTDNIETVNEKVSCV
CXCR6 block: CXCR6 (human) receptor inhibition; O00574; inhibition, % at 20 µM; 360,000 compounds, 0.36% hits; AID 602244; CHO-K1 PathHunter CXCR6 beta-arrestin, luminescence; in the data active = inhibition above about 34%, passing the limit was not always enough;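 also: antagonist mode with CXCL16 agonist at 10 nM final; 0% = 10 nM CXCL16 with DMSO and 100% = unstimulated wells without agonist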
CCR6 antagonist: CCR6 (human) receptor antagonism; P51684; CHO-K1 CCR6 PathHunter beta-arrestin, luminescence, CCL20-stimulated; inhibition, % at 20 µM; 340,000 compounds, 0.49% hits; AID 493098;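 active = compounds whose inhibition of the agonist-driven luminescence signal at 20 µM reaches about 50%, limit read from the data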;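 also: cells stimulated with CCL20 at 14 nM final; plate controls were DMSO with CCL20 for no effect and DMSO without agonist for full effect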
NTR1 ag: activates human neurotensin receptor 1 | AID 493036 | activation, % at 20 µM | P30989 | NTR1-U2OS beta-arrestin-GFP spot imaging, agonist mode | 330,000 compounds, 0.17% hits;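 active = activation at or above 40% of the spot to cytoplasm intensity ratio, with at least 20 cells analyzed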;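 also: 0% = DMSO without peptide and 100% = 100 nM NTR1 peptide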
OPRM1 ag: counter-screen for mouse HTR2A agonists: human mu opioid receptor agonists; 2,300 compounds, 5.3% hits; activation, % at 9.3 µM; U2OS OPRM1 beta-arrestin PathHunter, luminescence; DMSO 0%, DAMGO 9.3 µM 100%; shares compounds with HTR2A ag;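 active = mean activation above the mean of DMSO-only wells plus 3 SD, cut at about 0.5% in these data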
HTR2A ag conf: confirmation of mouse HTR2A serotonin receptor agonists; AID 624381; shares compounds with HTR2A ag; CHO-K1 PathHunter beta-arrestin recruitment, luminescence; DMSO 0%, 30 µM serotonin 100%; 2,300 compounds, 19% hits; activation, % at 7.6 µM;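 active = mean activation across triplicates above the hit threshold derived in the original primary screen, cut at about 15% in these data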
* marks the source's active call; other numbers are inactive results; nt = no result given.

SMILES	APJ antagonist	APJ ag	HTR2A ag	CXCR6 block	CCR6 antagonist	NTR1 ag	OPRM1 ag	HTR2A ag conf
Cc1cc(OC(C)C(=O)NCC2CCCO2)cc(C)c1Cl (centres undefined)	18	-2	15*	3	10	0	-1	-4
CC1CN(CC(=O)NCc2ccccc2)CC(C)O1 (centres undefined)	6	-4	15*	7	-20	0	0	1
O=C(Nc1nnc(-c2cccs2)o1)c1cccc(F)c1	-25	-3	-9	33	22	4	nt	nt
Cc1cccc2c3c([nH]c12)CCNC3	-1	1	-1	0	1	4	nt	nt
CCOC(=O)C1CCN(c2nc(C)cc(C)c2C#N)CC1	-2	-6	16*	2	6	2	0	-3
CC[C@]12c3[nH]c4cc(CCC(=O)N(C)C)ccc4c3CCN1C(=O)[C@@H](CC(=O)NC(C)(C)C)C[C@@H]2C(=O)N1CCN(C(=O)c2ccco2)CC1	nt	nt	-2	-10	8	6	nt	nt
COc1ccc(CNC(=O)c2ccc3nc(C)c(N(C)Cc4ccc(NC(C)=O)cc4)n3c2)cc1	nt	nt	-3	-6	nt	nt	nt	nt
COc1ccccc1CNC(=O)/C=C/c1ccc(S(=O)(=O)N2CCOCC2)cc1	-2	0	3	-1	13	0	nt	nt
COC(=O)c1ccsc1NS(=O)(=O)c1ccccc1	1	9	4	-6	4	-1	nt	nt
Cc1ccc(Cl)c2c1NC(=O)C2=O	12	-3	-6	-2	10	1	nt	nt
O=[N+]([O-])c1ccc(S(=O)(=O)Nc2ccc(-c3csc(-c4ccccc4)n3)cc2)cc1	15	-5	nt	nt	nt	26	nt	nt
CC(=O)OC1C=CCC2C(=O)c3cccc(O)c3C(O)C12 (centres undefined)	nt	nt	17*	-20	3	nt	0	0
Oc1ccccc1C=NNC(=S)NC1CC2C=CC1C2 (centres undefined)	nt	nt	19*	23	nt	nt	0	6
O=C1CCNc2c(Cl)cccc21	-2	-2	15*	0	-15	0	-1	2
C=C1CCN([C@@H](C)C(=O)NCc2ccc(OC)cc2)S(=O)(=O)c2ccccc21	2	-1	0	6	4	4	nt	nt
COC(=O)[C@]12CCCCC=C1N(Cc1cccc3ccccc13)C(=O)[C@H](CC(=O)N1CCC(c3ccccc3)CC1)C2	nt	nt	0	-1	nt	nt	nt	nt
Cc1ccc(Nc2ccc([N+](=O)[O-])nc2[N+](=O)[O-])cc1	-18	5	15*	-8	6	-1	0	-4
COc1ccc(-c2cccc(NS(=O)(=O)c3cccc([N+](=O)[O-])c3)c2)nn1	-29	8	17*	-4	9	1	0	-3
Cc1ccc(S(=O)(=O)NC(CC(=O)N2CCOCC2)c2ccco2)cc1 (centres undefined)	-3	-3	43*	-8	-6	-1	-1	0
COc1ccc(NC(=O)CN2CCN(CC(=O)Nc3ccc(F)cc3)CC2)c(OC)c1	-12	-5	3	0	6	-1	nt	nt
CCOc1ccc(-c2nnc3ccc(SCC(=O)Nc4nc5ccc(C)cc5s4)nn23)cc1	5	0	17*	9	-20	4	0	-2
COc1ccc(CNC(=O)CCCn2nc(C)n3ccnc3c2=O)cc1	-3	2	25*	-7	8	2	-1	-3
COc1ccc(OCC(=O)N2CCC(n3nccc3NC(=O)C3CC3)CC2)cc1	17	-4	5	0	2	-1	nt	nt
CC(Sc1ccc(Cl)cc1)C(=O)N(C)CC(=O)Nc1ccc(N2CCOCC2)cc1 (centres undefined)	-4	-6	18*	-7	13	-1	0	8
COc1ccc(S(=O)(=O)NCC2CCCN(C(=O)c3cccnc3C)C2)cc1 (centres undefined)	-13	0	15*	-1	6	1	0	3
SMILES	APJ antagonist	APJ ag	HTR2A ag	CXCR6 block	CCR6 antagonist	NTR1 ag	OPRM1 ag	HTR2A ag conf
O=C(Nc1ccc2oc(-c3cccnc3)nc2c1)c1ccco1	-13	-2	15*	-3	-6	-1	-1	-3
COC(=O)[C@]1(C)N[C@H](CN(C)C(=O)NC(C)C)[C@@H]2C(=O)N(C)C(=O)[C@@H]21	-2	-3	5	-6	-1	-1	nt	nt
CCS(=O)(=O)c1ccc(-c2csc(-c3ccccc3)n2)c(Cl)c1Cl	-7	0	16*	5	8	4	0	2
Cc1cccc(C(=O)OCC(=O)NCCCc2ccccc2)c1O	-18	-1	4	12	9	2	nt	nt
c1ccc(N2CCN(c3nnc(Cc4cccnc4)c4ccccc34)CC2)nc1	2	0	17*	-4	1	1	0	3
CC(C)Cn1c(SCC(=O)NCCCN2CCCC2=O)nc2ccccc21	5	0	16*	1	7	0	-1	-5
O=C(NCc1ccccc1)C1CCC(CNc2c(N3CCCCC3)c(=O)c2=O)CC1 (centres undefined)	-55	1	1	7	9	-2	nt	nt
CC(C)C[C@H](NC(=O)c1nc[nH]c1C(=O)N[C@@H](CC(C)C)C(=O)OC(C)(C)C)C(=O)OCc1ccccc1	10	-2	nt	nt	10	29	nt	nt
O=C1CC(N2CCN(c3ccc(F)cc3)CC2)C(=O)N1c1ccc2c(c1)OCO2 (centres undefined)	-2	0	-5	5	10	-2	nt	nt
N#Cc1ccccc1C[C@H](N)C(=O)NC[C@H]1O[C@@H](n2ccc(N)nc2=O)[C@H](O)[C@@H]1O	nt	nt	29*	2	nt	nt	0	-3
CN1CCN(Cc2nc(N)nc(Nc3ccc4c(c3)OCCO4)n2)CC1	-7	-5	-4	0	2	-1	nt	nt
Cc1cc(=O)c(C(=O)Nc2cccc(C(=O)NC3CC3)c2)nn1-c1ccccc1Cl	10	-3	15*	-3	12	-1	-1	0
c1cnc(N2CCN(c3nc4ccccc4n4cnnc34)CC2)nc1	-19	0	3	-2	-14	8	nt	nt
COc1ccc(-c2csc(NC(=O)c3ccccc3NS(=O)(=O)c3ccc(F)c(F)c3)n2)cc1	-11	-1	18*	-10	5	15	0	24*
CC1CCCCN1CCNC(=O)C1CCN(S(=O)(=O)N2CCCCC2)CC1 (centres undefined)	-1	3	15*	0	4	1	0	-2
C=C(C)C1CC=C(CN2CC(C)OC(C)C2)CC1 (centres undefined)	-2	-5	1	-11	-6	0	nt	nt
